The values below come from ChEMBL document CHEMBL1250442, “Inhibiting gene expression at transcription start sites in chromosomal DNA with antigene RNAs” (Nat Chem Biol, 2005).

Activity calls are given as the source filed them. No cut-off for these calls is given here.

Assay [1] relates to T47D. The assay can be described thus: Inhibition of androgen receptor expression in human T47D cells after 12 days at 100 nM by syber green assay. Format: functional, cell-based. An outline of the steps:
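AR expression in T47D cells, grown in RPMI-1640 with 10% FBS, NEAA and insulin. Plated antibiotic-free two days before Oligofectamine transfection with 100 nM duplex RNA; medium replaced after 24 h. TRIzol total RNA. SYBR Green real-time PCR: 50 °C 2 min, 95 °C 10 min, 40 cycles of 95 °C 15 s and 60 °C 1 min.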

For assay [2], the system named is T47D. The assay can be described thus: Inhibition of PR-A mRNA gene expression in human T47D cells at 100 nM by syber green assay. It is filed as functional. In short, it runs like this: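 T47D cells plated at 80,000/well without antibiotics two days before Oligofectamine transfection with agRNA duplex (25 or 100 nM final); medium changed at 24 h, harvest day 5 unless stated otherwise. TRIzol total RNA; PR mRNA by real-time PCR with SYBR Green: 50 °C 2 min, 95 °C 10 min, 40 cycles 95 °C 15 s/60 °C 1 min.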

In assay [3] the test system is T47D. The assay can be described thus: Inhibition of PR-A gene expression in human T47D cells at 25 nM by syber green assay in presence of 10 nM estradiol. It is filed as functional, cell-based.
Assay [4] relates to T47D. The assay can be described thus: Inhibition of PR-B mRNA gene expression in human T47D cells at 100 nM by syber green assay. Format: functional. An outline of the steps: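 T47D cells in RPMI-1640 with 10% FBS, NEAA, insulin, 37 °C, 5% CO2. Plated two days before transfection without antibiotics. Oligofectamine-mediated duplex RNA transfection at 100 nM final, medium changed at 24 h, harvest five days post-transfection. Total RNA extracted with TRIzol. hPR mRNA quantified by SYBR Green qPCR: 50 °C 2 min, 95 °C 10 min, then 40 cycles of 95 °C 15 s / 60 °C 1 min.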

Assay [5] deals with T47D. The assay can be described thus: Inhibition of PR-B gene expression in human T47D cells at 25 nM by syber green assay in presence of 10 nM estradiol. It is filed as functional, cell-based.
Assay [6] concerns T47D. The assay can be described thus: Inhibition of cyclooxygenase-2 expression in human T47D cells at 25 nM by syber green assay. It is filed as functional, cell-based.

The term inhibition denotes the percentage by which the read-out fell short of the control.

As to `Cc1cn(CC(=O)N(CCNC(=O)CN(CCNC(=O)CN(CCNC(=O)CN(CCNC(=O)CN(CCNC(=O)CN(CCNC(=O)CN(CCNC(=O)CN(CCNC(=O)CN(CCNC(=O)CN(CCNC(=O)CN(CCNC(=O)CN(CCNC(=O)CN(CCNC(=O)CN(CCNC(=O)CN(CCNC(=O)CN(CCNC(=O)CN(CCNC(=O)CN(CCNC(=O)CN(CCNC(=O)CN(CCNC(=O)CN)C(=O)Cn2ccc(=O)[nH]c2=O)C(=O)Cn2ccc(N)nc2=O)C(=O)Cn2ccc(N)nc2=O)C(=O)Cn2cnc3c(N)ncnc32)C(=O)Cn2ccc(N)nc2=O)C(=O)Cn2ccc(N)nc2=O)C(=O)Cn2ccc(=O)[nH]c2=O)C(=O)Cn2ccc(N)nc2=O)C(=O)Cn2ccc(N)nc2=O)C(=O)Cn2ccc(N)nc2=O)C(=O)Cn2cnc3c(N)ncnc32)C(=O)Cn2cnc3c(=O)[nH]c(N)nc32)C(=O)Cn2ccc(N)nc2=O)C(=O)Cn2cnc3c(=O)[nH]c(N)nc32)C(=O)Cn2ccc(N)nc2=O)C(=O)Cn2ccc(N)nc2=O)C(=O)Cn2ccc(N)nc2=O)C(=O)Cn2ccc(N)nc2=O)C(=O)Cn2ccc(N)nc2=O)CC(=O)NCCN(CC(=O)NCC(=O)O)C(=O)Cn2cc(C)c(=O)[nH]c2=O)c(=O)[nH]c1=O`, the inhibition entry in assay [1], in assay [3] and in assay [5] was “Active” throughout. Moreover, the inhibition at 0.1 µM in assay [2] and in assay [4] was 34% each time.
As for `Cc1cn(CC(=O)N(CCNC(=O)CN(CCNC(=O)CN(CCNC(=O)CN(CCNC(=O)CN(CCNC(=O)CN(CCNC(=O)CN(CCNC(=O)CN(CCNC(=O)CN(CCNC(=O)CN(CCNC(=O)CN(CCNC(=O)CN(CCNC(=O)CN(CCNC(=O)CN(CCNC(=O)CN(CCNC(=O)CN(CCNC(=O)CN(CCNC(=O)CN(CCNC(=O)CN(CCNC(=O)CN(CCNC(=O)CN)C(=O)Cn2cnc3c(=O)[nH]c(N)nc32)C(=O)Cn2cnc3c(=O)[nH]c(N)nc32)C(=O)Cn2cnc3c(=O)[nH]c(N)nc32)C(=O)Cn2cnc3c(=O)[nH]c(N)nc32)C(=O)Cn2ccc(N)nc2=O)C(=O)Cn2cnc3c(=O)[nH]c(N)nc32)C(=O)Cn2ccc(N)nc2=O)C(=O)Cn2ccc(=O)[nH]c2=O)C(=O)Cn2cnc3c(=O)[nH]c(N)nc32)C(=O)Cn2cnc3c(=O)[nH]c(N)nc32)C(=O)Cn2cnc3c(=O)[nH]c(N)nc32)C(=O)Cn2cnc3c(N)ncnc32)C(=O)Cn2cnc3c(=O)[nH]c(N)nc32)C(=O)Cn2cnc3c(=O)[nH]c(N)nc32)C(=O)Cn2ccc(=O)[nH]c2=O)C(=O)Cn2cnc3c(=O)[nH]c(N)nc32)C(=O)Cn2cnc3c(=O)[nH]c(N)nc32)C(=O)Cn2cnc3c(N)ncnc32)C(=O)Cn2cnc3c(=O)[nH]c(N)nc32)CC(=O)NCCN(CC(=O)NCC(=O)O)C(=O)Cn2cc(C)c(=O)[nH]c2=O)c(=O)[nH]c1=O`, the inhibition entry in assay [1], in assay [3] and in assay [5] was “Active” throughout. Further, the inhibition at 0.1 µM in assay [2] and in assay [4] was 39% throughout.
Regarding `Cc1cn(CC(=O)N(CCNC(=O)CN(CCNC(=O)CN(CCNC(=O)CN(CCNC(=O)CN(CCNC(=O)CN(CCNC(=O)CN(CCNC(=O)CN(CCNC(=O)CN(CCNC(=O)CN(CCNC(=O)CN(CCNC(=O)CN(CCNC(=O)CN(CCNC(=O)CN(CCNC(=O)CN(CCNC(=O)CN(CCNC(=O)CN(CCNC(=O)CN(CCNC(=O)CN(CCNC(=O)CN(CCNC(=O)CN)C(=O)Cn2cnc3c(=O)[nH]c(N)nc32)C(=O)Cn2ccc(N)nc2=O)C(=O)Cn2ccc(=O)[nH]c2=O)C(=O)Cn2ccc(N)nc2=O)C(=O)Cn2ccc(=O)[nH]c2=O)C(=O)Cn2ccc(N)nc2=O)C(=O)Cn2ccc(N)nc2=O)C(=O)Cn2cnc3c(N)ncnc32)C(=O)Cn2ccc(N)nc2=O)C(=O)Cn2ccc(N)nc2=O)C(=O)Cn2ccc(=O)[nH]c2=O)C(=O)Cn2ccc(N)nc2=O)C(=O)Cn2ccc(N)nc2=O)C(=O)Cn2ccc(N)nc2=O)C(=O)Cn2cnc3c(N)ncnc32)C(=O)Cn2cnc3c(=O)[nH]c(N)nc32)C(=O)Cn2ccc(N)nc2=O)C(=O)Cn2cnc3c(=O)[nH]c(N)nc32)C(=O)Cn2ccc(N)nc2=O)CC(=O)NCCN(CC(=O)NCC(=O)O)C(=O)Cn2cc(C)c(=O)[nH]c2=O)c(=O)[nH]c1=O`, the inhibition entry in assay [1], in assay [3] and in assay [5] was “Active” in each case. The inhibition at 0.1 µM in assay [2] and in assay [4] was 92% in each case.
In the case of `Cc1cn(CC(=O)N(CCNC(=O)CN(CCNC(=O)CN(CCNC(=O)CN(CCNC(=O)CN(CCNC(=O)CN(CCNC(=O)CN(CCNC(=O)CN(CCNC(=O)CN(CCNC(=O)CN(CCNC(=O)CN(CCNC(=O)CN(CCNC(=O)CN(CCNC(=O)CN(CCNC(=O)CN(CCNC(=O)CN(CCNC(=O)CN(CCNC(=O)CN(CCNC(=O)CN(CCNC(=O)CN(CCNC(=O)CN)C(=O)Cn2ccc(=O)[nH]c2=O)C(=O)Cn2ccc(N)nc2=O)C(=O)Cn2cnc3c(=O)[nH]c(N)nc32)C(=O)Cn2cnc3c(=O)[nH]c(N)nc32)C(=O)Cn2ccc(=O)[nH]c2=O)C(=O)Cn2ccc(=O)[nH]c2=O)C(=O)Cn2cnc3c(N)ncnc32)C(=O)Cn2cnc3c(=O)[nH]c(N)nc32)C(=O)Cn2ccc(N)nc2=O)C(=O)Cn2cnc3c(=O)[nH]c(N)nc32)C(=O)Cn2cnc3c(N)ncnc32)C(=O)Cn2ccc(N)nc2=O)C(=O)Cn2ccc(N)nc2=O)C(=O)Cn2cnc3c(N)ncnc32)C(=O)Cn2cnc3c(N)ncnc32)C(=O)Cn2ccc(=O)[nH]c2=O)C(=O)Cn2ccc(=O)[nH]c2=O)C(=O)Cn2cnc3c(N)ncnc32)C(=O)Cn2ccc(=O)[nH]c2=O)CC(=O)NCCN(CC(=O)NCC(=O)O)C(=O)Cn2cc(C)c(=O)[nH]c2=O)c(=O)[nH]c1=O`, the inhibition result in assay [6] and in assay [3] was “Active” throughout. In addition, the inhibition at 0.1 µM in assay [2] and in assay [4] was 71% each time.
Consider `Cc1cn(CC(=O)N(CCNC(=O)CN(CCNC(=O)CN(CCNC(=O)CN(CCNC(=O)CN(CCNC(=O)CN(CCNC(=O)CN(CCNC(=O)CN(CCNC(=O)CN(CCNC(=O)CN(CCNC(=O)CN(CCNC(=O)CN(CCNC(=O)CN(CCNC(=O)CN(CCNC(=O)CN(CCNC(=O)CN(CCNC(=O)CN(CCNC(=O)CN(CCNC(=O)CN(CCNC(=O)CN(CCNC(=O)CN)C(=O)Cn2ccc(=O)[nH]c2=O)C(=O)Cn2ccc(=O)[nH]c2=O)C(=O)Cn2cnc3c(N)ncnc32)C(=O)Cn2cnc3c(=O)[nH]c(N)nc32)C(=O)Cn2ccc(N)nc2=O)C(=O)Cn2cnc3c(=O)[nH]c(N)nc32)C(=O)Cn2cnc3c(N)ncnc32)C(=O)Cn2ccc(N)nc2=O)C(=O)Cn2ccc(N)nc2=O)C(=O)Cn2cnc3c(N)ncnc32)C(=O)Cn2cnc3c(N)ncnc32)C(=O)Cn2ccc(=O)[nH]c2=O)C(=O)Cn2ccc(=O)[nH]c2=O)C(=O)Cn2cnc3c(=O)[nH]c(N)nc32)C(=O)Cn2ccc(=O)[nH]c2=O)C(=O)Cn2ccc(N)nc2=O)C(=O)Cn2cnc3c(N)ncnc32)C(=O)Cn2ccc(=O)[nH]c2=O)C(=O)Cn2cnc3c(N)ncnc32)CC(=O)NCCN(CC(=O)NCC(=O)O)C(=O)Cn2cc(C)c(=O)[nH]c2=O)c(=O)[nH]c1=O`, for which the inhibition entry in assay [6] and in assay [3] was “Active” each time. Moreover, the inhibition at 0.1 µM in assay [2] and in assay [4] was 81% in each case.
Turning to `Cc1cn(CC(=O)N(CCNC(=O)CN(CCNC(=O)CN(CCNC(=O)CN(CCNC(=O)CN(CCNC(=O)CN(CCNC(=O)CN(CCNC(=O)CN(CCNC(=O)CN(CCNC(=O)CN(CCNC(=O)CN(CCNC(=O)CN(CCNC(=O)CN(CCNC(=O)CN(CCNC(=O)CN(CCNC(=O)CN(CCNC(=O)CN(CCNC(=O)CN(CCNC(=O)CN(CCNC(=O)CN(CCNC(=O)CN)C(=O)Cn2ccc(N)nc2=O)C(=O)Cn2cnc3c(N)ncnc32)C(=O)Cn2ccc(N)nc2=O)C(=O)Cn2ccc(N)nc2=O)C(=O)Cn2ccc(=O)[nH]c2=O)C(=O)Cn2ccc(N)nc2=O)C(=O)Cn2ccc(N)nc2=O)C(=O)Cn2ccc(N)nc2=O)C(=O)Cn2cnc3c(N)ncnc32)C(=O)Cn2cnc3c(=O)[nH]c(N)nc32)C(=O)Cn2ccc(N)nc2=O)C(=O)Cn2cnc3c(=O)[nH]c(N)nc32)C(=O)Cn2ccc(N)nc2=O)C(=O)Cn2ccc(N)nc2=O)C(=O)Cn2ccc(N)nc2=O)C(=O)Cn2ccc(N)nc2=O)C(=O)Cn2ccc(N)nc2=O)C(=O)Cn2ccc(=O)[nH]c2=O)C(=O)Cn2ccc(N)nc2=O)CC(=O)NCCN(CC(=O)NCC(=O)O)C(=O)Cn2cc(C)c(=O)[nH]c2=O)c(=O)[nH]c1=O`, the inhibition entry in assay [1], in assay [3] and in assay [5] was “Active” each time. Also, the inhibition at 0.1 µM in assay [2] and in assay [4] was 100% throughout.
